{"data": "Results gathered from unrelated publications", "note": "Each line is one published result; the experiments were not run side by side."}
{"SMILES": "Clc1ccc2c(c1)nc(NCCN1CCOCC1)n2Cc1ccccc1", "test": "shake flask", "system": "aqueous buffer", "setting": "20 h, pH 6.5, 25 °C", "solubility": "53 µM"}
{"SMILES": "CCOc1ccc2cc(-c3nn(C4CCC4)c(N)c3C(N)=O)cnc2c1", "system": "PBS", "setting": "pH 6.5, 25 °C", "solubility": "10.9 µM"}
{"SMILES": "CC(C)Cc1ccc(C(C)C(=O)O)cc1 (stereo not shown)", "system": "PBS", "setting": "pH 7.4", "solubility": "4580 µg/mL"}
{"SMILES": "COCc1nc2nc(C)cc(Nc3ccc(C(F)(F)F)cc3)n2n1", "test": "nephelometry", "system": "aqueous buffer", "setting": "pH 6.5", "solubility": "150 to 300 µM"}
{"SMILES": "N=C(N)N1CC=C(c2coc(C(=O)Nc3ccc(C4=CCN(C(=N)N)CC4)c(F)c3)c2)CC1", "test": "shake flask", "system": "aqueous buffer", "setting": "pH 7.4", "solubility": "58 µg/mL"}
{"SMILES": "COc1c(Cl)cccc1Nc1nc(NCc2ccccc2)c2ccccc2n1", "system": "aqueous buffer", "setting": "pH 6.2", "solubility": "0.23 µg/mL"}
{"SMILES": "CC[C@H](C)[C@H](NC(=O)[C@H](Cc1ccccc1)NC(=O)[C@H](Cc1ccc(O)cc1)NC(=O)[C@@H]1CCCN1C(=O)[C@@H](N)Cc1ccc(O)cc1)C(=O)N1CCC[C@H]1C(=O)N[C@@H](CC(C)C)C(=O)NCC(=O)NCC(=O)NCC(=O)N[C@@H](CCC(=O)O)C(=O)N[C@H](C(=O)N[C@@H](CC(N)=O)C(=O)N[C@@H](CC(C)C)[C@@H](O)CC(=O)N[C@H](C(=O)N[C@@H](C)C(=O)N[C@@H](CCC(=O)O)C(=O)N1CCC[C@@H]1C(=O)N[C@@H](CCCCNC(=O)CCC(=O)O[C@H]1CC[C@@]2(C)C(=CC[C@H]3[C@@H]4CC[C@H]([C@H](C)CCCC(C)C)[C@@]4(C)CC[C@@H]32)C1)C(N)=O)C(C)C)C(C)C", "system": "aqueous buffer", "setting": "pH 6.5", "solubility": "< 1 µg/mL"}
{"SMILES": "Cc1cc(F)cc(Nc2nc(NCc3ccccc3)c3ccccc3n2)c1", "system": "aqueous buffer", "setting": "pH 5", "solubility": "0.05 µg/mL"}
{"SMILES": "COc1cccc2c(-c3ccccc3)cc(-c3ccc(-c4ccc(C(=O)O)cc4)[nH]3)nc12", "system": "PBS", "setting": "pH 7.4", "solubility": "0.26 µM"}
{"SMILES": "CN1CCC(N2CCN(c3nccc4[nH]c(-c5ccc(F)c(F)c5)nc34)CC2)CC1", "test": "shake flask", "system": "aqueous buffer", "setting": "pH 6.5", "solubility": "> 200 µM"}
{"SMILES": "Cc1ccc(Nc2nc(NCc3ccccc3)c3ccccc3n2)cc1F", "system": "aqueous buffer", "setting": "pH 6.2", "solubility": "0.04 µg/mL"}
{"SMILES": "O=C(Nc1c(F)cccc1C(=O)O)c1ccc(-c2ccccc2)cc1", "test": "shake flask", "system": "aqueous buffer", "setting": "24 h, pH 6.5, 25 °C", "solubility": "80 µM"}
{"SMILES": "COc1cc(OC)cc(N(CCNC(C)C)c2ccc3ncc(-c4cnn(C)c4)nc3c2)c1", "system": "aqueous buffer", "setting": "pH 9.61", "solubility": "1 µg/mL"}
{"SMILES": "O=C(Nc1cc(F)c(F)c(F)c1)c1ccc(F)c(S(=O)(=O)NCc2cccc(B(O)O)c2)c1", "system": "aqueous buffer", "setting": "pH 7.4", "solubility": "427 µg/mL"}
{"SMILES": "O=C(/C=C/c1ccc(CN(CCO)CCc2c[nH]c3ccccc23)cc1)NO", "test": "HPLC", "system": "water", "setting": "48 h, pH 6, 25 °C", "solubility": "8 µg/mL"}
{"SMILES": "COCCc1nc2nc(C)cc(Nc3ccc(S(F)(F)(F)(F)F)cc3)n2n1", "test": "nephelometry", "system": "aqueous buffer", "setting": "pH 6.5", "solubility": "31 to 62 µM"}
{"SMILES": "CCOC(=O)C1=C(C)NC(C)=C(C(=O)OC)C1c1cccc(Cl)c1Cl (stereo not shown)", "system": "FaSSIF", "setting": "24 h, pH 7.4, 37 °C", "solubility": "40 µg/mL"}
{"SMILES": "COc1cccc(OC)c1-c1cc(C(=O)N[C@@H](CC(C)C)C(=O)O)nn1-c1ccnc2cc(Cl)ccc12", "system": "aqueous buffer", "setting": "pH 7.4", "solubility": "> 155 µg/mL"}
{"SMILES": "CCCOc1ccc2cc(-c3nn(C(C)(C)C)c(N)c3C(N)=O)cnc2c1", "system": "PBS", "setting": "pH 6.5, 25 °C", "solubility": "12.7 µM"}
{"SMILES": "O=C(Nc1c2c(cc3c1CCC3)CCC2)NS(=O)(=O)/C=C/c1nccs1", "system": "PBS", "setting": "24 h, pH 6.8, 37 °C", "solubility": "646 µg/mL"}
{"SMILES": "Clc1ccc2c(c1)nc(NCc1ccccn1)n2Cc1ccccc1", "test": "shake flask", "system": "aqueous buffer", "setting": "20 h, pH 6.5, 25 °C", "solubility": "15 µM"}
{"SMILES": "COc1cccc2c(NCc3ccccc3)nc(N3CCNc4ccccc43)nc12", "system": "aqueous buffer", "setting": "pH 6.2", "solubility": "10.2 µg/mL"}
{"SMILES": "O=C(Nc1ccc(S(=O)(=O)N2CCC(Cl)CC2)cc1)c1ccc([N+](=O)[O-])o1", "system": "aqueous buffer", "setting": "pH 5", "solubility": "3.8 µg/mL"}
{"SMILES": "N=C(N)NCc1ccc(NC(=O)c2ccc(C(=O)Nc3ccc(C4=CCN(C(=N)N)CC4)cc3)cc2)cc1", "test": "shake flask", "system": "aqueous buffer", "setting": "pH 7.4", "solubility": "171 µg/mL"}
{"SMILES": "CC(C(=O)O)c1ccc(-c2ccccc2)c(F)c1 (stereo not shown)", "system": "PBS", "setting": "pH 7.4", "solubility": "4490 µg/mL"}
{"SMILES": "CC(C)CC(=O)N1CCC[C@H](COc2cccc3c2C(N)=NS(=O)(=O)[N-]3)C1.[Na+]", "system": "water", "solubility": "235000 µM"}
{"SMILES": "CN1CCN(CC2CCN(c3cccc4[nH]c(-c5cc(F)cc(F)c5)nc34)CC2)CC1", "test": "shake flask", "system": "aqueous buffer", "setting": "pH 6.5", "solubility": "> 200 µM"}
{"SMILES": "Brc1cccc2c(NCc3ccccc3)nc(NCc3ccccc3)nc12", "system": "aqueous buffer", "setting": "pH 6.2", "solubility": "0.13 µg/mL"}
{"SMILES": "Cc1cccc(F)c1N1CCC(N2Cc3cn(CC(C)(F)F)nc3N(Cc3ccccc3C(F)(F)F)C2=O)CC1", "system": "aqueous buffer", "setting": "pH 7.4", "solubility": "10 µM"}
{"SMILES": "Cc1c(F)cccc1NC(=O)Nc1ccc(Cl)c(S(=O)(=O)[C@H]2CCCNC2)c1O", "system": "aqueous buffer", "setting": "4 h, pH 10", "solubility": "68 µg/mL"}
{"SMILES": "Cl.Clc1ccc2c(nc(N3CCNCC3)n2Cc2ccccc2)c1-c1ccncc1", "test": "shake flask", "system": "aqueous buffer", "setting": "20 h, pH 6.5, 25 °C", "solubility": "200 µM"}
{"SMILES": "NC1CCN(c2nccc3[nH]c(-c4cccc(OC(F)(F)F)c4)nc23)CC1", "test": "shake flask", "system": "aqueous buffer", "setting": "pH 6.5", "solubility": "> 200 µM"}
{"SMILES": "CC(C)(C)n1nc(-c2ccc3nc(OC4CCC4)ccc3c2)c(C(N)=O)c1N", "system": "PBS", "setting": "pH 6.5, 25 °C", "solubility": "80.6 µM"}
{"SMILES": "NC(=O)c1ccc(N(Cc2ccc(C3CCCCC3)cn2)C(=O)[C@H]2CCN2S(=O)(=O)c2c(F)c(F)c(F)c(F)c2F)cc1O", "system": "simulated gastric fluid", "solubility": "107 µg/mL"}
{"SMILES": "CCCN(C)Cc1cc(-c2[nH]c3cccc(F)c3c(=O)c2C)ccc1Cc1ccc(OC(F)(F)F)cc1", "system": "PBS", "setting": "pH 7.4", "solubility": "< 0.2 µM"}
{"SMILES": "COCc1nn(Cc2ccc(Cn3ccccc3=O)cc2)cc1C(=O)NCc1c(F)ccc(OC)c1F", "system": "FaSSIF", "setting": "4 h, pH 1.6", "solubility": "9 µg/mL"}
{"SMILES": "Clc1ccc2c(c1)nc(C1CCNCC1)n2Cc1ccccc1", "test": "shake flask", "system": "aqueous buffer", "setting": "20 h, pH 6.5, 25 °C", "solubility": "125 µM"}
{"SMILES": "COC(=O)[C@H]1[C@H]2C[C@@H]3c4[nH]c5cc(OC)ccc5c4CCN3C[C@H]2C[C@@H](OC(=O)c2cc(OC)c(OC)c(OC)c2)[C@@H]1OC", "test": "shake flask", "system": "PBS", "setting": "24 h, pH 6.5, 25 °C", "solubility": "< 5 µM"}
{"SMILES": "CCc1nc2nc(C)cc(Nc3ccc(C(F)(F)F)cc3)n2n1", "test": "nephelometry", "system": "aqueous buffer", "setting": "pH 6.5", "solubility": "39 to 78 µM"}
{"SMILES": "COc1ccc(N2CCN(CCCNC(=O)Cn3c(=O)c4cccn4c4c(C)ccnc43)CC2)cc1", "system": "aqueous buffer", "setting": "pH 7.4", "solubility": "12.4 µg/mL"}
{"SMILES": "CCCn1nc(C(=O)N2CCCCC2)c2c1CCC(N1CCc3ccccc3C1)C2 (stereo not shown)", "system": "PBS", "setting": "16 h, pH 7.4", "solubility": "713 µM"}
{"SMILES": "Cc1cc(Nc2ccc(C(F)(F)F)cc2)n2nc(CCO)nc2n1", "test": "nephelometry", "system": "aqueous buffer", "setting": "pH 6.5", "solubility": "19 to 37 µM"}
{"SMILES": "CCn1cc(CNC(=O)C2=C(C)NC(Nc3nc4ccc(F)c(N)c4o3)=NC2c2ccc(C)cc2Cl)cn1 (stereo not shown)", "system": "aqueous buffer", "setting": "6 h, pH 7.4", "solubility": "< 1 µg/mL"}
{"SMILES": "COc1c(N2CCNC(C)C2)c(F)cc2c(=O)c(C(=O)NCCCN(C)C)cn(C3CC3)c12 (racemic)", "system": "water", "solubility": "72000 µM"}
{"SMILES": "CN1C(C(=O)Nc2ccccn2)=C(O)c2ccccc2S1(=O)=O", "test": "shake flask", "system": "aqueous buffer", "setting": "48 h, pH 6.5", "solubility": "7 to 9 µg/mL"}
{"SMILES": "OCCOc1cccc2c(NCc3ccccc3)nc(N3CCOc4ccccc43)nc12", "system": "aqueous buffer", "setting": "pH 6.2", "solubility": "0.48 µg/mL"}
{"SMILES": "COCCOCCOCc1n(Cc2ccc3ccccc3n2)c2ccccc2[n+]1Cc1ccc2ccccc2n1.[Cl-]", "system": "water", "solubility": "> 40000 µg/mL"}
{"SMILES": "CC(C)[C@@H]1CC[C@@H](C)CC1=O", "system": "PBS", "setting": "48 h, pH 7.4, 25 °C", "solubility": "3000 µM"}
{"SMILES": "Cc1ccc(S(=O)(=O)NCc2ccc(C(=O)NCCN(Cc3ccccc3)C(C)C)cc2)cc1", "system": "aqueous buffer", "setting": "pH 6.2", "solubility": "0.12 µg/mL"}
{"SMILES": "Brc1ccccc1CNc1nc(NCc2ccccc2)c2ccccc2n1", "system": "aqueous buffer", "setting": "pH 5", "solubility": "0.21 µg/mL"}
{"SMILES": "Cc1nnc(CCCCCN)nn1.Cl", "system": "water", "solubility": "> 500000 µM"}
{"SMILES": "CC(C)(C)n1nc(-c2cnc3cc(OCC4CC4)ccc3c2)c(C(N)=O)c1N", "system": "PBS", "setting": "pH 6.5, 25 °C", "solubility": "26.8 µM"}
{"SMILES": "COc1cccc(OC)c1-c1nc(C(=O)N[C@@H](CC(C)C)C(=O)O)cn1-c1ccnc2cc(Cl)ccc12", "system": "aqueous buffer", "setting": "pH 6.2", "solubility": "> 52 µg/mL"}
{"SMILES": "CCOc1ccc2cc(-c3nn(CC4CC4)c(N)c3C(N)=O)cnc2c1", "system": "PBS", "setting": "pH 6.5, 25 °C", "solubility": "26.5 µM"}
{"SMILES": "COc1cccc2c(NCc3ccccc3)nc(NCc3ccccc3)nc12", "system": "aqueous buffer", "setting": "pH 5", "solubility": "3.2 µg/mL"}
